Measurements taken from ChEMBL document CHEMBL1143826, “Treatment of Staphylococcus aureus biofilm infection by the quorum-sensing inhibitor RIP” (2007).

What was measured:
Assay type in all cases: functional
Conditions in all cases: route intraperitoneal
Staphylococcus aureus [1] = assay: Antibacterial activity against Staphylococcus aureus SD in rat graft model assessed as biofilm reduction at 20 mg/kg, ip administered as single dose, 2 days after graft implantation
In short: (§1)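 Wistar rats (n = 5) with 1-cm2 collagen-sealed Dacron grafts implanted subcutaneously. 2 × 10^7 exponentially growing bacteria inoculated onto the graft. RIP given intraperitoneally daily for 1, 4 or 7 days, starting immediately after implantation or 2 days later. Grafts explanted on day 10. Bacterial load expressed as CFU/ml; detection limit 10 CFU/ml. Untreated challenged controls.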

Staphylococcus aureus [2] = assay: Antibacterial activity against Staphylococcus aureus SD in rat graft model assessed as biofilm reduction at 10 mg/kg, ip administered as seven doses, 2 days after graft implantation; in short: as §1
Staphylococcus aureus [3] = assay: Antibacterial activity against Staphylococcus aureus SD in rat graft model assessed as biofilm reduction at 10 mg/kg, ip administered as four doses, 2 days after graft implantation; in short: as §1
Staphylococcus aureus [4] = assay: Antibacterial activity against Staphylococcus aureus SD in rat graft model assessed as biofilm reduction at 30 mg/kg, ip administered as single dose immediately after graft implantation; in short: as §1
Staphylococcus aureus [5] = assay: Antibacterial activity against Staphylococcus aureus SD in rat graft model assessed as biofilm reduction at 10 mg/kg, ip administered as single dose immediately after graft implantation; in short: as §1
Staphylococcus aureus [6] = assay: Antibacterial activity against methicillin-resistant Staphylococcus aureus ATCC 43300 in rat graft model assessed as biofilm reduction at 10 mg/kg, ip administered as seven dose, 3 days after graft implantation
In short: (§2)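 Wistar rats (n = 15) with subcutaneous 1-cm2 collagen-sealed Dacron grafts challenged with MRSA. Treatment began 3 days after implantation, once the biofilm was established. RIP 10 mg/kg and/or teicoplanin 3 mg/kg given ip daily for 7 days. Grafts explanted on day 10 and counted as CFU/ml. Untreated controls explanted on days 3 and 10.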

Staphylococcus aureus [7] = assay: Antibacterial activity against Staphylococcus aureus SD in rat graft model assessed as biofilm reduction at 10 mg/kg, ip administered as single dose, 2 days after graft implantation; in short: as §1
Staphylococcus aureus [8] = assay: Antibacterial activity against Staphylococcus aureus SD in rat graft model assessed as biofilm reduction at 30 mg/kg, ip administered as single dose, 2 days after graft implantation; in short: as §1
Staphylococcus aureus [9] = assay: Antibacterial activity against methicillin-resistant Staphylococcus aureus ATCC 43300 in rat graft model assessed as biofilm reduction at 3 mg/kg, ip administered as seven dose, 3 days after graft implantation; in short: as §2
Staphylococcus aureus [10] = assay: Antibacterial activity against Staphylococcus aureus SD in rat graft model assessed as biofilm reduction at 20 mg/kg, ip administered as single dose immediately after graft implantation; in short: as §1
Staphylococcus aureus [11] = assay: Antibacterial activity against Staphylococcus aureus SD in rat graft model assessed as biofilm reduction at 20 mg/kg, ip administered as seven doses, 2 days after graft implantation; in short: as §1
Staphylococcus aureus [12] = assay: Antibacterial activity against Staphylococcus aureus SD in rat graft model assessed as biofilm reduction at 20 mg/kg, ip administered as four doses, 2 days after graft implantation; in short: as §1
Staphylococcus aureus [13] = assay: Antibacterial activity against Staphylococcus aureus SD in rat graft model assessed as biofilm reduction at 30 mg/kg, ip administered as four doses, 2 days after graft implantation; in short: as §1
Staphylococcus aureus [14] = assay: Antibacterial activity against Staphylococcus aureus SD in rat graft model assessed as biofilm reduction at 30 mg/kg, ip administered as seven doses, 2 days after graft implantation; in short: as §1

Substance: H-YSPWTNF-NH2
- CFU/ml (Staphylococcus aureus [1]): 3000000
- CFU/ml (Staphylococcus aureus [2]): 6700
- CFU/ml (Staphylococcus aureus [3]): 53000
- CFU/ml (Staphylococcus aureus [4]): 2300
- CFU/ml (Staphylococcus aureus [5]): 50000
- CFU/ml (Staphylococcus aureus [6]): 78000
- CFU/ml (Staphylococcus aureus [7]): 8400000
- CFU/ml (Staphylococcus aureus [8]): 760000
- CFU/ml (Staphylococcus aureus [9]): 36000
- CFU/ml (Staphylococcus aureus [10]): 9400
- CFU/ml (Staphylococcus aureus [11]): 410
- CFU/ml (Staphylococcus aureus [12]): 6300
- CFU/ml (Staphylococcus aureus [13]): 850
- CFU/ml (Staphylococcus aureus [14]): 290
